Bioassay records from PubChem.
Only some compounds are listed: those with a hit (about 4.3% of all), similar ones and a draw of the others.
TAAR1 agonist – human TAAR1 agonists, primary screen, Fluo-8 calcium fluorescence, CHO RD-HGA16 cells. Trace amine-associated receptor 1 (Homo sapiens), Q96RJ0. vehicle wells 0%, saturating PEA agonist 100%. activation, % at 3 µM. 0.99% of 360,000 active;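 active = activation above the mean activation of all test compounds in the run plus 3 SD, cut at about 38% in these data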
Target sequence (Q96RJ0 whole entry, looked up): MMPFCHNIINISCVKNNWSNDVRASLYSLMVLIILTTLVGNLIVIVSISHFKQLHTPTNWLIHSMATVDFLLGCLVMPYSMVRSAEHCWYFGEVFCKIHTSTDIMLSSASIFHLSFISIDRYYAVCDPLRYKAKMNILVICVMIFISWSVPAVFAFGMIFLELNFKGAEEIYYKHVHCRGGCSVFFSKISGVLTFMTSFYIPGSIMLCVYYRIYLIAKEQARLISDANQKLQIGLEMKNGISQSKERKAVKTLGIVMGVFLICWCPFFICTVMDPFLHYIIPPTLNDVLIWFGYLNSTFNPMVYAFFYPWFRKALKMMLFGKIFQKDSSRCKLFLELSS
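System: CHO-derived RD-HGA16 cells with stable Gα16 and human TAAR1 / Times: 17-24 h plating, Fluo-8 75 min 37 °C, 30 min RT / Technique: calcium-sensitive Fluo-8 signal, excitation 470-495, emission 515-575 nm / Measure: % activation relative to PEA EC100 response / Benchmarks: DMSO and PEA EC100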
MC4R antag cAMP – MC4R antagonists of cAMP signaling, primary screen, cell-based, TR-FRET, antagonist arm of biased-ligand search | Melanocortin receptor 4 (Homo sapiens), P32245 | MC4R-expressing cells, MTII-stimulated cAMP, LANCE TR-FRET | 0.48% of 360,000 active | AID 540295, 2011 | inhibition, % at 6.5 µM;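 active = inhibition above its plate's cutoff, the mean of tested wells on that plate plus 3 SD, cut at about 29% in these data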;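 note: 0% = Melanotan II alone and 100% = Melanotan II plus saturating MCL0020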
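Material: human MC4R-expressing U2OS cells. Probe or stimulus: Melanotan II challenge. Dosing: 6.5 µM single dose. Times: 30-min compound, 1-h challenge, 1-h detection, room temperature. Technique: TR-FRET with Eu-cAMP and labeled anti-cAMP, 671 nm. Replication: singlicate.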
TAAR1 antag – human TAAR1 antagonists, primary screen, Fluo-8 calcium fluorescence, CHO RD-HGA16 cells | antagonist | 1.5% of 360,000 active | inhibition, % at 3 µM | Trace amine-associated receptor 1 (Homo sapiens), Q96RJ0;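 active = inhibition above a per-plate cutoff, the mean inhibition of test compounds on that plate plus 3 SD, cut at about 49% in these data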;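 note: 0% = DMSO plus EC80 beta-PEA response and 100% = DMSO alone without agonist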
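Assay system: RD-HGA16 CHO cells with stable hTAAR1 and Gα16 / Reagent: EC80 β-phenethylamine stimulus / Doses: 3 µM, single point / Timing: dye loading 75 min at 37 °C, then 30 min room temperature / Measured by: Fluo-8 intracellular calcium dye fluorescence, real-time kinetic reads / Controls: vehicle wells and EC80 agonist wells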
m5-HT2A agonist – mouse Htr2a agonists via beta-arrestin recruitment, primary screen, cell-based, luminescence; AID 624169, 2012; 0.66% of 360,000 active; activation, % at 7.6 µM; CHO-K1 mHTR2A beta-arrestin complementation; percent of 30 µM serotonin response;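 active = activation above a run cutoff, the mean activation of all tested compounds plus 3 SD, cut at about 14% in these data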;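 note: 0% = plate median of compound wells and 100% = 30 µM serotonin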
MC4R ag barr – MC4R agonists recruiting beta-arrestin, primary screen, cell-based, luminescence, agonist arm of biased-ligand search; activation, % at 8.9 µM; U2OS MC4R beta-arrestin complementation; percent of melanotan II response, DMSO zero; 0.98% of 360,000 active;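 active = activation above a per-plate cutoff, the mean activation of sample wells on that plate plus 3 SD, cut at about 8% in these data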
Beta2AR agonist – beta2AR agonists driving receptor internalization, primary screen, cell-based, FAP fluorogen, flow cytometry | Am2.2-beta2AR cells | response, % (no concentration beside the values) | 0.43% of 340,000 active | AID 504454, 2011;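 active = response above a set limit, near 3 SD of response in nonfluorescent compounds, cut at about 42% in these data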
Numbers without * were called inactive; x = no result shown.

SMILES	TAAR1 agonist	MC4R antag cAMP	TAAR1 antag	m5-HT2A agonist	MC4R ag barr	Beta2AR agonist
O=C(CC(=O)c1ccccc1)Nc1cccnc1	7	20	4	5	2	-3
CCCCOCC1CN(CCCC)S(=O)(=O)c2c(cccc2N2CCCCC2)O1 (configuration not stated)	-1	x	-16	x	x	x
Cc1ccc(OCCCC(=O)N(C)CC(=O)Nc2c(C)cccc2C)cc1	1	3	-19	4	0	x
C=CCOC(=O)C(=O)/C=C/c1c(C)n(C)n(-c2ccccc2)c1=O	2	-2	4	-2	0	-2
Cc1ccc(S(=O)(=O)N2CCN(C(=O)CSc3ccc(Cl)cc3)CC2)cc1	1	5	13	5	2	-7
C=C(C)COc1ccc(-c2[nH]ncc2-c2ccc(OC)cc2)c(O)c1	-1	5	19	4	4	-4
Cc1ccc(C(=O)C2=C(O)C(=O)N(Cc3ccco3)C2c2cccc(Br)c2)o1 (configuration not stated)	4	19	-39	0	-2	3
C[C@@H]1CN(c2ccc(N3CCNC[C@@H]3C)cc2C#N)CCN1Cc1ccccc1	4	x	-1	x	x	x
O=C(CSc1ccc(Cl)cc1)Nc1ccc(N2CCN(C(=O)c3ccc(Cl)cc3)CC2)cc1	6	16	2	-3	14*	0
COC(=O)c1sc(C(F)(F)F)c(-c2ccccc2)c1S(=O)(=O)N1CCOCC1	-2	3	-7	2	2	4
C#CCOCCOCCOCCNc1nc(N2CCN(C(=O)CCCCCCCCCCNC(=O)[C@H](CCCCN)n3cc(CCO)nn3)CC2)nc(N2CCN(C(=O)CCCCCCCCCCNC(=O)[C@@H]([C@H](C)O)n3cc(C)nn3)CC2)n1	x	2	x	5	0	87*
CCCCCc1ccc(OCCCC[n+]2ccc(C)cc2)c(CCCCC)c1	35	12	-11	-1	7	8
CC(=O)Nc1ccc(C=NN=C2c3ccccc3-c3ccccc32)cc1	11	7	25	5	1	92*
Nc1nc2c(ncn2[C@@H]2O[C@H](C(=O)N[C@H](Cc3ccccc3)C(=O)NCc3ccc4c(c3)OCO4)[C@@H](O)[C@H]2O)c(=O)[nH]1	6	x	-32	x	x	x
COc1cccc(-n2c(N)c(C(=O)Nc3c(C)n(C)n(-c4ccccc4)c3=O)c3nc4ccccc4nc32)c1	6	8	23	10	1	66*
COc1ccc(-n2nc(C(=O)NCC(=O)N3CCN(c4ccccc4OC)CC3)c3ccccc3c2=O)cc1OC	13	17	52*	0	-2	14
O=c1oc(Cl)c(Cl)c2ccccc12	0	-7	-33	5	1	62*
Cc1cccc(-c2nnc(-c3cccc(NC(=O)Cc4cccs4)c3)o2)c1	11	10	74*	-1	1	1
COc1cc(/C=C(\C#N)c2nc3ccccc3[nH]2)ccc1OC(=O)c1ccco1	11	-9	18	-1	0	-5
CCN(CC)C(=O)N1CCN(Cc2ccc3c(c2)OCO3)CC1	0	19	4	0	3	-3
Cc1ccc(-n2c(SCC(=O)O)nc3sc4c(c3c2=O)CCCC4)cc1	2	9	-18	3	2	4
O=C(N[C@H](C(=O)N1CCC[C@H]1C(=O)NCc1ccccc1)c1ccccc1)C1CCCC1	1	x	-4	x	x	x
COC(=O)c1ccc(CNC(=O)c2ccccc2C(=O)NCC2(CBr)OCCO2)cc1	3	-5	-5	3	-3	x
COc1ccc(-c2c(NC(=O)c3ccco3)n(-c3ccccc3)nc(C)c2=O)cc1	0	11	4	7	2	0
COc1cccc(-c2csc(N3CCN(CC(=O)NNC(=O)c4ccc(Cl)cc4)CC3)n2)c1	13	0	35	7	8.8*	3
SMILES	TAAR1 agonist	MC4R antag cAMP	TAAR1 antag	m5-HT2A agonist	MC4R ag barr	Beta2AR agonist
c1ccc2c(c1)CCN(c1ncnc3c1[nH]c1ccccc13)C2	16	9	58*	1	-2	12
CCN(CC)c1ccc(/C=c2\sc3nc4ccccc4n3c2=O)c(O)c1	17	1	64*	5	-1	6
N#CCN1CCN(CC(=O)Nc2ccc(OCc3ccccc3)cc2)CC1	5	8	-7	-5	-1	42*
CCc1cccc(CC)c1N1C(=O)C2=C(SCCCS2)C1=O	40*	-5	47	0	-1	x
Cc1ccc(C)c(CC(=O)N2CCCCC2c2cc(C(=O)Nc3cccc(C#N)c3)no2)c1 (configuration not stated)	48*	6	44	2	0	x
O=C(c1ccc(-c2nnc(Nc3cccc(Cl)c3)c3ccccc23)cc1)N1C[C@H]2C[C@H](C1)c1cccc(=O)n1C2	5	24	-24	-1	-1	74*
CCSc1nc2ccccc2n1C(=O)/C=C\c1ccc(OC)c(OC)c1	8	-6	24	1	1	51*
COc1ccccc1C(=O)NC(=O)COC(=O)c1cnc(C)cn1	4	3	-19	4	1	6
COc1ccc(C2NCCc3c2[nH]c2ccccc32)cc1COc1ccc(F)cc1 (configuration not stated)	49*	-3	34	-3	24*	15
CC(=O)Nc1ccc(N2C(=O)CSC2c2cccc(Br)c2)cc1 (configuration not stated)	5	8	0	-2	-3	-1
O=C(CCN1C(=O)/C(=C/c2ccccc2)SC1=S)NNC(=O)c1cccnc1	11	-3	60*	0	8.8*	-12
O=C(OCC(=O)c1c[nH]c2ccccc12)c1ccco1	28	-6	-23	-2	-1	-2
CN(C)CCCN1C(=O)C(O)=C(C(=O)c2cc3ccccc3o2)C1c1ccccc1 (configuration not stated)	4	27	-3	3	-1	-3
COc1ccc(NC(=O)N(C)C[C@H]2Oc3c(NC(=O)Nc4ccc(C(F)(F)F)cc4)cccc3C(=O)N([C@H](C)CO)C[C@@H]2C)cc1	31	26	73*	23*	-1	18
COc1ccccc1C(c1nnnn1Cc1ccccc1)N1CCN(C2CCCC2)CC1 (configuration not stated)	6	1	-3	-3	-2	-7
O=c1[nH]cc(NCc2ccccc2)c(=O)[nH]1	8	-3	-5	0	0	-8
C=CCOc1cccc(C(=O)/C=C2/C(=O)Nc3ccccc32)c1	2	-9	24	-1	0	78*
